# FID counter: displaces DNA intercalator in HCV helicase counter-screen | DNA fluorescent intercalator displacement, fluorescence | inhibition, % at 7.9 µM | hit rate 0.17% among 290,000; in the data active means inhibition above about 37%;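 further: 0% = vehicle and 100% = reference compound; higher means more ethidium bromide displaced from hairpin DNA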
# TRPC4 act: TRPC4 (mouse) channel activation; HEK293 TRPC4beta/mu-opioid, Fluo4 calcium fluorescence; active compounds read high; hit rate 0.49% among 310,000; Q9QUQ5; B-score at 10 µM; AID 2237;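 active means B-score above 5 SD of library B-scores, and initial fluorescence ratio not above library mean plus 5 SD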;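 further: positive B-score marks a calcium rise read as TRPC4 activation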
#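 Assay system: HEK293 cells stably co-expressing mouse TRPC4beta and mu-opioid receptor / Timing: Fluo4 dye loading 45 min at room temperature, 110 s recording / Signal: Fluo4 calcium-sensitive dye fluorescence, kinetic, 1 Hz baseline / Read-out: integrated baseline-normalised fluorescence ratio, converted to per-well B score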
# TRPC6 inhibitor: inhibitors of mouse TRPC6 channel | hit rate 1.1% among 310,000 | B-score at 10 µM | HEK293-TRPC6, membrane potential dye, ACh-evoked depolarization; active compounds read low | Q61143;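 active means B-score under library mean minus 3 SD, initial fluorescence not abnormally high, positive integrated signal ratio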;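 further: B-score derived from integrated fluorescence ratio over the kinetic read; more negative B-score means stronger inhibition of depolarization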
# TRPC4 block: inhibitors of mouse TRPC4 channel. Q9QUQ5. HEK293 TRPC4beta/mu-opioid, DAMGO-evoked Fluo4 calcium flux; active compounds read low. B-score at 10 µM. hit rate 0.39% among 300,000. AID 2247;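 active means B-score over 3 SD under the library average, no early fluorescence shift, positive overall ratio signal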
#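 Material: HEK293 cells with stable TRPC4beta plus mu-opioid receptor expression; probe or stimulus: DAMGO in two steps, submaximal then maximal; technique: Fluo4 calcium fluorescence by kinetic imaging, 5 s 1 Hz baseline; measure: integrated fluorescence ratio relative to baseline, converted to per-well B score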
# TRPC6 activator: activates the mouse TRPC6 cation channel. Q61143. HEK293-TRPC6 membrane potential dye fluorescence; active compounds read high. B-score at 10 µM. hit rate 0.13% among 310,000. AID 2550;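 active means B-score of the integrated fluorescence ratio above library mean plus 3 SD, and starting fluorescence ratio within library mean plus 5 SD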;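 further: higher score means more depolarization so channel activation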
# TRPC4 potent: allosteric potentiators of mouse TRPC4 channel. Q9QUQ5. HEK293 TRPC4beta/mu-opioid, DAMGO EC20, Fluo-4 Ca2+ flux; active compounds read high. B-score at 10 µM. hit rate 0.42% among 310,000;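 active means B-score of calcium response area above 5 SD of library B-scores, with initial fluorescence ratio within 5 SD of library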;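 further: B-score of integrated fluorescence ratio over time as area under calcium response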
# An asterisk follows results filed as active; i = inactive; . = no result given. Sampled rows, rich in hits. Any-hit rate of the full collection: about 2.3%.
SMILES,FID counter,TRPC4 act,TRPC6 inhibitor,TRPC4 block,TRPC6 activator,TRPC4 potent
CC(=O)Nc1c(-c2ccccc2)nc2ccc(Cl)cn12,.,i,i,i,i,i
COc1cc(OC)c(OC)cc1CN1CCCC(C(=O)c2ccccc2SC)C1 (configuration not stated),8,i,i,i,i,i
CC(C)COc1ccc(S(=O)(=O)NNC(=O)c2cc3ccccc3o2)cc1,-24,i,i,i,i,i
O=C(c1ccc([N+](=O)[O-])s1)N1CCN(c2cccc(Cl)c2)CC1,1,i,i,-6*,i,i
CNC(=O)/C(C#N)=C/c1ccc(OCCOc2ccccc2)cc1,-16,i,i,i,i,i
O=C(c1ccc([N+](=O)[O-])cc1)N1CCN(c2ncc(Br)cn2)CC1,-8,219*,i,i,i,i
O=C(CCCOc1cccc(Br)c1)NCCOc1ccccc1,-35,i,i,i,i,i
CN(C)C(CNC(=O)c1ccc2c(c1)S(=O)(=O)c1ccccc1C2=O)c1ccco1 (configuration not stated),24,120*,i,-8*,i,i
Cc1ccc(C)c(-c2ccc(=O)n(Cc3ccc(F)cc3Cl)n2)c1,-27,i,i,i,i,13*
CCn1c2ccccc2c2nnc(SCc3ccccc3)nc21,-2,i,i,i,i,i
CCCc1ccc2oc(C(=O)NCCN3CCCC(C(N)=O)C3)c(C)c2c1 (configuration not stated),10,i,i,i,i,13*
Cc1cccc(C(=O)N2CCC(=O)N(C(COCc3cccc(Cl)c3)Cc3ccccc3)CC2)c1 (configuration not stated),-31,45*,i,i,i,i
CC(Nc1nc(N2CCNCC2)nc2ccccc12)c1ccccc1 (configuration not stated),33,103*,i,i,i,i
S=C(NCc1ccccc1)N1CCN(C2CCCCC2)CC1,5,76*,i,i,i,i
COc1cc(C2NC(=S)NC(c3ccccc3)=C2C(C)=O)cc(Cl)c1OCC(=O)O (configuration not stated),-18,i,i,i,i,i
CC1CN(C(=O)Cn2cc(S(=O)(=O)CC(=O)N3CCOCC3)c3ccccc32)CC(C)O1 (configuration not stated),-9,i,i,i,i,i
CC1CCN(CCCNS(=O)(=O)c2cc(Br)cc3c2N(C(=O)C2CC2)CC3)CC1,14,105*,i,i,i,i
Cc1cc(NCC2CCCCC2)nc2ccccc12,4,i,i,i,i,i
CC1CN(CCCCOc2ccc(Cl)c3ccccc23)CC(C)O1 (configuration not stated),18,i,i,i,i,i
Cc1ccc(OCC(=O)N2CCCC(CCC(=O)N(C)CCc3ccccn3)C2)cc1 (configuration not stated),-28,i,i,i,i,i
CCOC(=O)c1cn(Cc2ccccc2)c(C(=O)OC(C)(C)C)c1O,.,107*,i,i,i,i
CCN1CCN(c2ccc(S(=O)(=O)N3CCCCC3)cc2NC(=O)Cc2ccc(Cl)c(Cl)c2)CC1,.,43*,i,i,i,i
Clc1ccc(OCCn2ccnc2)c2ccccc12,8,53*,i,i,i,i
COc1ccccc1CNCC(c1ccccc1)c1ccccc1,13,i,i,-6*,i,i
CC1CCC(C(=O)c2c(O)c3ccccc3oc2=O)CC1 (configuration not stated),-1,44*,i,i,i,i
SMILES,FID counter,TRPC4 act,TRPC6 inhibitor,TRPC4 block,TRPC6 activator,TRPC4 potent
O=C(CCC1CCCC1)NCc1cccs1,-7,i,i,i,i,i
O=C(Nc1ccncc1)C1CCN(S(=O)(=O)c2ccccc2C(F)(F)F)CC1,2,i,i,i,i,i
Cn1c(NCc2ccccc2O)nc2ccccc21,-1,i,i,-6*,i,i
NCCC(=O)N1c2ccccc2Sc2ccc(Cl)cc21,16,i,i,i,i,i
C=CCNC(=O)c1cc2c(=O)n3cc(C)ccc3nc2nc1NCC1CCCO1 (configuration not stated),0,i,-5.9*,i,i,i
COc1c(Cl)cc(Cl)cc1CNCCNCCO,12,i,i,i,i,11*
Cc1cc2oc(=O)cc(CN3CCN(Cc4ccccc4)CC3)c2cc1O,19,79*,i,i,i,i
Cc1ccc(NC(=O)c2cc(NC(=O)c3ccco3)ccc2N2CCOCC2)cc1,-24,i,i,i,i,i
CCC(C)NC(=O)Cn1nc(Cc2ccncc2)c2ccccc2c1=O (configuration not stated),-2,i,i,i,i,i
O=C(NC1CCCN(Cc2ccc(Cl)cc2)C1)C1CCC1 (configuration not stated),1,136*,i,i,i,i
CC(C)(O)CC[C@@H](O)[C@](C)(O)[C@H]1CC[C@@]2(O)C3=CC(=O)[C@@H]4C[C@@H](O)[C@@H](O)C[C@]4(C)[C@H]3CC[C@]12C,-9,i,i,i,i,i
Cc1cc(OCC(=O)NNC(=S)NC(=O)c2cccs2)ccc1Cl,-18,i,i,i,i,19*
CCN1CCN(c2cc(C)c3cc(NC(=S)NCCCN4CCc5ccccc5C4)ccc3n2)CC1,32,i,i,i,i,i
c1ccc2c(Nc3ccc4c(c3)OCCO4)c3c(nc2c1)CCCC3,24,i,i,i,i,i
CCCc1noc2c1/C(=N\O)CC(CC(C)SCC)C2 (configuration not stated),-16,i,i,-6*,i,i
O=C(O)C1C2C=CC(C2)C1C(=O)NC1CCN(Cc2ccccc2)CC1 (configuration not stated),5,122*,i,i,i,i
OCCC1CN(Cc2cccn2-c2cccnc2)CCN1Cc1ccccc1 (configuration not stated),11,i,i,i,i,i
Cc1csc2c(N3CCN(C(=O)Nc4ccccc4)CC3)ncnc12,-26,185*,i,i,i,i
CCSC1=N/C(=C\c2ccc(OC)cc2)C(=O)N1,-7,i,i,i,i,86*
CC(C)CN(C(=O)COC(=O)CNC(=O)c1sc2ccccc2c1Cl)C1CCS(=O)(=O)C1 (configuration not stated),.,i,i,i,i,i
